Where two headings read alike, the source gives them in different places.
How the values were obtained:
[1] = Plasma concentrations in CAD patients after oral Plavix 75 mg; format: in vivo; settings: human
How it was run: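 Venous blood (3 mL) from CAD patients was drawn into EDTA/DTT tubes before dosing and at 0.5, 1, 2, 2.5, 3, 3.5, 6, 8, 12 and 24 h after dosing. MPB (500 mmol/L stock) was added at once, then spun 16 000 g for 10 min and held at −80 °C. Read-out was LC-MS/MS on C18 at 40 °C, 0.1% formic acid:acetonitrile (1:19), 1 mL/min. Thiol metabolite was measured as derivative. Calibration used peak area with internal standard, weighted 1/x2. Mean±SD, n=3.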

[2] = format: in vitro ADME, human; settings: mean±SD; for Found, after three-thaw cycles / Found, at –80 °C for 45 days / Found, plasma at room temperature for 8 hours: human plasma; for Found, extract at room temperature for 8 hours / Found, extract in the auto-sampler at 4 °C for 24 hours: plasma extract
CYP2C19 = settings: cited from earlier work
[3] = Stability of stock solutions in acetonitrile; format: physicochemical; settings: in acetonitrile at −20 °C
How it was run: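 Separate acetonitrile stocks were made: 10 μg/mL for each analyte and 1 mg/mL for the internal standard. They were vortexed, briefly sonicated and stored at −20 °C. Analyte stability was examined after 2 months at −20 °C. Read-out was LC-MS/MS quantification.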

carboxylesterases = settings: cited from earlier work

Cmax [1] | Found, after three-thaw cycles ([2]; added 0.2 ng/mL) | Found, at –80 °C for 45 days ([2]; added 0.2 ng/mL) | Found, plasma at room temperature for 8 hours ([2]; added 0.2 ng/mL) | Found, after three-thaw cycles ([2]; added 10 ng/mL) | Found, at –80 °C for 45 days ([2]; added 10 ng/mL) | Found, plasma at room temperature for 8 hours ([2]; added 10 ng/mL) | Found, extract at room temperature for 8 hours ([2]; added 0.2 ng/mL) | Found, extract in the auto-sampler at 4 °C for 24 hours ([2]; added 0.2 ng/mL) | Found, extract at room temperature for 8 hours ([2]; added 10 ng/mL) | Found, extract in the auto-sampler at 4 °C for 24 hours ([2]; added 10 ng/mL) | Time stock solutions were stable [3] | Compound | Contribution of CYP2C19 to metabolism, second step (CYP2C19; 2-Oxo-CLP to active metabolite) | Contribution of CYP2C19 to metabolism, first step (CYP2C19; clopidogrel metabolized to 2-Oxo-CLP) | Portion hydrolyzed into inactive metabolites by carboxylesterases (carboxylesterases)
17 ng/mL | 0.2 ± 0.0 ng/mL | 0.2 ± 0.0 ng/mL | 0.2 ± 0.0 ng/mL | 10.1 ± 0.8 ng/mL | 10.1 ± 0.2 ng/mL | 10.4 ± 0.8 ng/mL | 0.2 ± 0.0 ng/mL | 0.2 ± 0.0 ng/mL | 10.0 ± 1.4 ng/mL | 10.0 ± 0.8 ng/mL | at least 2 months | COC(=O)[C@H](c1ccccc1Cl)N1CCc2sccc2C1 [Clopidogrel, (+)-(S)-methyl 2-(2-chlorophenyl)-2-(6,7-dihydrothieno[3,2-c]pyridine-5(4H)-yl)acetate] | 20% | 45% | approximately 85%
 |  |  |  |  |  |  |  |  |  |  | at least 2 months | CC#C[C@]1(O)CC[C@H]2[C@@H]3CCC4=CC(=O)CCC4=C3[C@@H](c3ccc(N(C)C)cc3)C[C@@]21C [IS, Mifepristone] |  |  | 

From publication PMC9002156 (Journal of Biomedical Research, 2022)
